Source: ChEMBL document CHEMBL4325893, “Synthesis and antibacterial profiles of targeted triclosan derivatives” (2019)
Values after ≈ are worked out from the molar mass of the structure shown.

Tests used:
[1] = system: Enterococcus faecalis; assay: Antibacterial activity against Enterococcus faecalis ATCC 29212 after 18 hrs; format: functional; conditions: ATCC 29212, 18 h
Summary of the method: (§1)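 Broth microdilution in Nutrient Broth No. 2; stocks in ethanol diluted to 0.01–128 µg/ml (triclosan) or 0.25–256 µg/ml (glycosides). Overnight 37 °C NB2 cultures diluted 1 in 10^4 in saline and added to the dilutions. Incubation at 37 °C with agitation, OD read every 15 min; MIC is the lowest concentration preventing any OD rise after 18 h.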

[2] = system: Citrobacter freundii; assay: Antibacterial activity against Citrobacter freundii 8090 after 18 hrs; format: functional; conditions: Citrobacter freundii, 8090, 18 h; summary of the method: as §1
[3] = system: Bacillus subtilis; assay: Antibacterial activity against Bacillus subtilis NCTC 10073 after 18 hrs; format: functional; conditions: NCTC 10073, 18 h; summary of the method: as §1
[4] = system: Streptococcus agalactiae; assay: Antibacterial activity against Streptococcus agalactiae OCC 182 after 18 hrs; format: functional; conditions: OCC 182, 18 h
Summary of the method: (§2)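 Broth microdilution in Nutrient Broth No. 2. Ethanol stocks were diluted in broth to 0.01–128 µg/ml for triclosan and 0.25–256 µg/ml for glycosides. Overnight 37°C NB2 cultures were diluted 1 in 10^4 in saline and added to the wells. Plates were incubated at 37°C with OD read every 15 min after agitation. MIC was the lowest concentration giving no OD increase at 18 h.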

[5] = system: Staphylococcus aureus; assay: Antibacterial activity against Staphylococcus aureus ATCC 29213 after 18 hrs; format: functional; conditions: ATCC 29213, 18 h; summary of the method: as §1
[6] = system: Escherichia coli; assay: Antibacterial activity against Escherichia coli ATCC 35218 after 18 hrs; format: functional; conditions: ATCC 35218, 18 h; summary of the method: as §1
[7] = system: Escherichia coli; assay: Antibacterial activity against Escherichia coli ATCC 25922 after 18 hrs; format: functional; conditions: ATCC 25922, 18 h; summary of the method: as §1
[8] = system: Staphylococcus aureus; assay: Antibacterial activity against Staphylococcus aureus ATCC 25923 after 18 hrs; format: functional; conditions: ATCC 25923, 18 h; summary of the method: as §1
[9] = system: Hafnia alvei; assay: Antibacterial activity against Hafnia alvei 13337 after 18 hrs; format: functional; conditions: Hafnia alvei, 13337, 18 h; summary of the method: as §1
[10] = system: Staphylococcus aureus; assay: Antibacterial activity against Staphylococcus aureus ATCC 9144 after 18 hrs; format: functional; conditions: ATCC 9144, 18 h; summary of the method: as §1
[11] = system: Staphylococcus epidermidis; assay: Antibacterial activity against Staphylococcus epidermidis ATCC 14990 after 18 hrs; format: functional; conditions: ATCC 14990, 18 h; summary of the method: as §1
[12] = system: Enterococcus faecium; assay: Antibacterial activity against Enterococcus faecium ATCC 19434 after 18 hrs; format: functional; conditions: ATCC 19434, 18 h; summary of the method: as §1
[13] = system: Serratia marcescens; assay: Antibacterial activity against Serratia marcescens OCC 217 after 18 hrs; format: functional; conditions: OCC 217, 18 h; summary of the method: as §1
[14] = system: Staphylococcus saprophyticus; assay: Antibacterial activity against Staphylococcus saprophyticus ATCC 15305 after 18 hrs; format: functional; conditions: ATCC 15305, 18 h; summary of the method: as §2
[15] = system: Staphylococcus aureus; assay: Antibacterial activity against Staphylococcus aureus NCTC 13758 after 18 hrs; format: functional; conditions: NCTC 13758, 18 h; summary of the method: as §1
[16] = system: Enterococcus faecalis; assay: Antibacterial activity against Enterococcus faecalis ATCC 33186 after 18 hrs; format: functional; conditions: ATCC 33186, 18 h; summary of the method: as §1
[17] = Antibacterial activity against Salmonella enterica subspecies enterica serotype Infantis OCC 2133 after 18 hrs; format: functional, Salmonella enterica subsp. enterica serovar Infantis; conditions: OCC 2133, 18 h; summary of the method: as §1
[18] = system: Escherichia hermannii; assay: Antibacterial activity against Escherichia hermannii 33650 after 18 hrs; format: functional; conditions: Atlantibacter hermannii, 33650, 18 h; summary of the method: as §1
[19] = system: Staphylococcus aureus; assay: Antibacterial activity against Staphylococcus aureus OCC 106 after 18 hrs; format: functional; conditions: OCC 106, 18 h; summary of the method: as §1
[20] = system: Klebsiella pneumoniae; assay: Antibacterial activity against Klebsiella pneumoniae ATCC 10031 after 18 hrs; format: functional; conditions: ATCC 10031, 18 h; summary of the method: as §1
[21] = Antibacterial activity against Salmonella enterica subspecies enterica serotype Poona NCTC 4840 after 18 hrs; format: functional, Salmonella enterica subsp. enterica serovar Poona; conditions: NCTC 4840, 18 h; summary of the method: as §1
[22] = system: Escherichia coli; assay: Antibacterial activity against Escherichia coli NCTC 13216 after 18 hrs; format: functional; conditions: NCTC 13216, 18 h; summary of the method: as §1
[23] = system: Streptococcus viridans; assay: Antibacterial activity against Streptococcus viridans OCC 234 after 18 hrs; format: functional; conditions: OCC 234, 18 h; summary of the method: as §2
[24] = system: Klebsiella aerogenes; assay: Antibacterial activity against Klebsiella aerogenes NCTC 8167 after 18 hrs; format: functional; conditions: NCTC 8167, 18 h; summary of the method: as §1
[25] = Antibacterial activity against Salmonella enterica subspecies enterica serotype Dublin OCC 627 after 18 hrs; format: functional, Salmonella enterica subsp. enterica serovar Dublin; conditions: OCC 627, 18 h; summary of the method: as §1
[26] = system: Cronobacter sakazakii; assay: Antibacterial activity against Cronobacter sakazakii 29544 after 18 hrs; format: functional; conditions: Cronobacter sakazakii, 29544, 18 h; summary of the method: as §1
[27] = system: Salmonella typhimurium; assay: Antibacterial activity against Salmonella enterica subspecies enterica serotype typhimurium ATCC 14028 after 18 hrs; format: functional, Salmonella enterica subsp. enterica serovar Typhimurium; conditions: ATCC 14028, 18 h; summary of the method: as §1
[28] = system: Staphylococcus aureus; assay: Antibacterial activity against Staphylococcus aureus OCC 104 after 18 hrs; format: functional; conditions: OCC 104, 18 h; summary of the method: as §1
[29] = system: Escherichia coli; assay: Antibacterial activity against Escherichia coli OCC 122 after 18 hrs; format: functional; conditions: OCC 122, 18 h; summary of the method: as §1

Structure (SMILES): OC[C@H]1O[C@H](Oc2cc(Cl)ccc2Oc2ccc(Cl)cc2Cl)[C@H](O)[C@@H](O)[C@@H]1O
- MIC [1]: 128 µg/mL (≈ 283 µM)
- MIC [2]: 4 µg/mL (≈ 8.86 µM)
- MIC [3]: 32 µg/mL (≈ 70.8 µM)
- MIC [4]: 128 µg/mL (≈ 283 µM)
- MIC [5]: 1 µg/mL (≈ 2.21 µM)
- MIC [6]: 2 to 8 µg/mL (≈ 4.43 to 17.7 µM)
- MIC [7]: 2 to 8 µg/mL (≈ 4.43 to 17.7 µM)
- MIC [8]: 1 µg/mL (≈ 2.21 µM)
- MIC [9]: 1 µg/mL (≈ 2.21 µM)
- MIC [10]: 1 µg/mL (≈ 2.21 µM)
- MIC [11]: 1 µg/mL (≈ 2.21 µM)
- MIC [12]: 256 µg/mL (≈ 567 µM)
- MIC [13]: > 256 µg/mL
- MIC [14]: 4 µg/mL (≈ 8.86 µM)
- MIC [15]: 1 µg/mL (≈ 2.21 µM)
- MIC [16]: 128 µg/mL (≈ 283 µM)
- MIC [17]: 2 to 8 µg/mL (≈ 4.43 to 17.7 µM)
- MIC [18]: 1 µg/mL (≈ 2.21 µM)
- MIC [19]: 1 µg/mL (≈ 2.21 µM)
- MIC [20]: 1 µg/mL (≈ 2.21 µM)
- MIC [21]: 2 to 8 µg/mL (≈ 4.43 to 17.7 µM)
- MIC [22]: 2 to 8 µg/mL (≈ 4.43 to 17.7 µM)
- MIC [23]: 128 µg/mL (≈ 283 µM)
- MIC [24]: 2 µg/mL (≈ 4.43 µM)
- MIC [25]: 2 to 8 µg/mL (≈ 4.43 to 17.7 µM)
- MIC [26]: 8 µg/mL (≈ 17.7 µM)
- MIC [27]: 2 to 8 µg/mL (≈ 4.43 to 17.7 µM)
- MIC [28]: 1 µg/mL (≈ 2.21 µM)
- MIC [29]: 2 to 8 µg/mL (≈ 4.43 to 17.7 µM)
